Assay results as given in ChEMBL document CHEMBL1150393, “Evaluation of radiolabeled (hetero)aromatic analogues of N-(2-diethylaminoethyl)-4-iodobenzamide for imaging and targeted radionuclide therapy of melanoma” (J Med Chem, 2008).

Assays:
[1] = Biodistribution in uvea of C57BL/6 mouse bearing mouse B16-F0 cells at 0.74 to 0.92 MBq, iv after 6 hrs; type: ADME, organism-based, Uveal tract; settings: in vivo
How it was run: (§1)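 [¹²⁵I]-labelled compound given iv by tail vein (0.1 µmol per mouse) to male C57BL6 mice bearing s.c. B16-F0 flank tumours (5 × 10⁵ cells in PBS). Two mice per time point were killed by CO₂, frozen in liquid nitrogen and cut into 40 µm cryosections, eight slices per mouse. Slice radioactivity was read on a multiwire proportional counter, converted to kBq/g and reported as %ID/g.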

Kidney [2] = assay: Biodistribution in kidney of C57BL/6 mouse bearing mouse B16-F0 cells at 0.74 to 0.92 MBq, iv after 1 hr; type: ADME, organism-based; settings: in vivo
How it was run: (§2)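 Male C57BL6 mice with s.c. left-flank B16-F0 melanoma (5 × 10⁵ cells in PBS). Two mice per time point frozen in liquid nitrogen after CO₂ sacrifice. Eight 40 µm whole-body cryosections per mouse read by multiwire proportional counter. cpm/mm² converted to kBq/g and expressed as %ID/g.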

[3] = Biodistribution in intestinal content of C57BL/6 mouse bearing mouse B16-F0 cells at 0.74 to 0.92 MBq, iv after 1 hr; type: ADME, organism-based; settings: in vivo; how it was run: as §2
Thyroid gland [4] = assay: Biodistribution in thyroid of C57BL/6 mouse bearing mouse B16-F0 cells at 0.74 to 0.92 MBq, iv after 24 hrs; type: ADME, organism-based; settings: in vivo; how it was run: as §1
[5] = Biodistribution in uvea of C57BL/6 mouse bearing mouse B16-F0 cells at 0.74 to 0.92 MBq, iv after 72 hrs; type: ADME, organism-based, Uveal tract; settings: in vivo; how it was run: as §1
Brain [6] = assay: Biodistribution in brain of C57BL/6 mouse bearing mouse B16-F0 cells at 0.74 to 0.92 MBq, iv after 1 hr; type: ADME, organism-based; settings: in vivo; how it was run: as §2
Blood = assay: Biodistribution in blood of C57BL/6 mouse bearing mouse B16-F0 cells at 0.74 to 0.92 MBq, iv after 3 hrs; type: ADME, organism-based; settings: in vivo; how it was run: as §2
Muscle tissue [7] = assay: Biodistribution in muscle of C57BL/6 mouse bearing mouse B16-F0 cells at 0.74 to 0.92 MBq, iv after 1 hr; type: ADME, organism-based; settings: in vivo; how it was run: as §2
Lung [8] = assay: Biodistribution in lung of C57BL/6 mouse bearing mouse B16-F0 cells at 0.74 to 0.92 MBq, iv after 1 hr; type: ADME, organism-based; settings: in vivo; how it was run: as §2
[9] = Biodistribution in uvea of C57BL/6 mouse bearing mouse B16-F0 cells at 0.74 to 0.92 MBq, iv after 3 hrs; type: ADME, organism-based, Uveal tract; settings: in vivo; how it was run: as §1
[10] = Ratio of drug level in tumor to brain of C57BL/6 mouse bearing mouse B16-F0 cells at 0.74 to 0.92 MBq, iv after 3 hrs; type: ADME, organism-based; settings: in vivo
How it was run: (§3)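 Tumour and organ radioactive concentrations came from whole-body cryosection counting (40 µm slices, eight per mouse, two mice per time) after tail-vein injection of the [¹²⁵I]-labelled compound (0.1 µmol) into male C57BL6 mice bearing s.c. B16-F0 melanoma. Each value is the ratio of the tumour concentration to the organ concentration.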

[11] = Ratio of drug level in tumor to lung of C57BL/6 mouse bearing mouse B16-F0 cells at 0.74 to 0.92 MBq, iv after 3 hrs; type: ADME, organism-based; settings: in vivo; how it was run: as §3
[12] = Biodistribution in intestinal content of C57BL/6 mouse bearing mouse B16-F0 cells at 0.74 to 0.92 MBq, iv after 3 hrs; type: ADME, organism-based; settings: in vivo; how it was run: as §2
[13] = Ratio of drug level in tumor to lung of C57BL/6 mouse bearing mouse B16-F0 cells at 0.74 to 0.92 MBq, iv after 1 hr; type: ADME, organism-based; settings: in vivo; how it was run: as §3
[14] = Biodistribution in Stomach content of C57BL/6 mouse bearing mouse B16-F0 cells at 0.74 to 0.92 MBq, iv after 1 hr; type: ADME, organism-based; settings: in vivo; how it was run: as §2
[15] = Biodistribution in Stomach content of C57BL/6 mouse bearing mouse B16-F0 cells at 0.74 to 0.92 MBq, iv after 6 hrs; type: ADME, organism-based; settings: in vivo; how it was run: as §2
Muscle tissue [16] = assay: Biodistribution in muscle of C57BL/6 mouse bearing mouse B16-F0 cells at 0.74 to 0.92 MBq, iv after 6 hrs; type: ADME, organism-based; settings: in vivo; how it was run: as §2
[17] = Biodistribution in tumor of C57BL/6 mouse bearing mouse B16-F0 cells at 0.74 to 0.92 MBq, iv after 72 hrs; type: ADME, organism-based, Neoplasm; settings: in vivo; how it was run: as §1
[18] = Partition coefficient, log P in phosphate buffer solution at pH 7.4; type: physicochemical
How it was run: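 Shake-flask partition: 50 µM [¹²⁵I]-labelled compound in phosphate buffer pH 7.4 was mixed with 2 mL n-octanol. Each phase was γ-counted, P was taken as the octanol/buffer activity ratio, and log P was reported.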

[19] = Biodistribution in uvea of C57BL/6 mouse bearing mouse B16-F0 cells at 0.74 to 0.92 MBq, iv after 1 hr; type: ADME, organism-based, Uveal tract; settings: in vivo; how it was run: as §1
Spleen [20] = assay: Biodistribution in spleen of C57BL/6 mouse bearing mouse B16-F0 cells at 0.74 to 0.92 MBq, iv after 3 hrs; type: ADME, organism-based; settings: in vivo; how it was run: as §1
Kidney [21] = assay: Biodistribution in kidney of C57BL/6 mouse bearing mouse B16-F0 cells at 0.74 to 0.92 MBq, iv after 6 hrs; type: ADME, organism-based; settings: in vivo; how it was run: as §2
[22] = Biodistribution in tumor of C57BL/6 mouse bearing mouse B16-F0 cells at 0.74 to 0.92 MBq, iv after 24 hrs; type: ADME, organism-based, Neoplasm; settings: in vivo; how it was run: as §1
Spleen [23] = assay: Biodistribution in spleen of C57BL/6 mouse bearing mouse B16-F0 cells at 0.74 to 0.92 MBq, iv after 1 hr; type: ADME, organism-based; settings: in vivo; how it was run: as §1
Muscle tissue [24] = assay: Biodistribution in muscle of C57BL/6 mouse bearing mouse B16-F0 cells at 0.74 to 0.92 MBq, iv after 3 hrs; type: ADME, organism-based; settings: in vivo; how it was run: as §2
[25] = Biodistribution in tumor of C57BL/6 mouse bearing mouse B16-F0 cells at 0.74 to 0.92 MBq, iv after 1 hr; type: ADME, organism-based, Neoplasm; settings: in vivo; how it was run: as §1
Liver = assay: Biodistribution in liver of C57BL/6 mouse bearing mouse B16-F0 cells at 0.74 to 0.92 MBq, iv after 1 hr; type: ADME, organism-based; settings: in vivo; how it was run: as §2
Pancreas = assay: Biodistribution in pancreas of C57BL/6 mouse bearing mouse B16-F0 cells at 0.74 to 0.92 MBq, iv after 1 hr; type: ADME, organism-based; settings: in vivo; how it was run: as §2
Thyroid gland [26] = assay: Biodistribution in thyroid of C57BL/6 mouse bearing mouse B16-F0 cells at 0.74 to 0.92 MBq, iv after 6 hrs; type: ADME, organism-based; settings: in vivo; how it was run: as §1
Lung [27] = assay: Biodistribution in lung of C57BL/6 mouse bearing mouse B16-F0 cells at 0.74 to 0.92 MBq, iv after 3 hrs; type: ADME, organism-based; settings: in vivo; how it was run: as §2
Lung [28] = assay: Biodistribution in lung of C57BL/6 mouse bearing mouse B16-F0 cells at 0.74 to 0.92 MBq, iv after 6 hrs; type: ADME, organism-based; settings: in vivo; how it was run: as §2
[29] = Biodistribution in intestinal content of C57BL/6 mouse bearing mouse B16-F0 cells at 0.74 to 0.92 MBq, iv after 24 hrs; type: ADME, organism-based; settings: in vivo; how it was run: as §2
[30] = Ratio of drug level in tumor to lung of C57BL/6 mouse bearing mouse B16-F0 cells at 0.74 to 0.92 MBq, iv after 6 hrs; type: ADME, organism-based; settings: in vivo; how it was run: as §3
Brain [31] = assay: Biodistribution in brain of C57BL/6 mouse bearing mouse B16-F0 cells at 0.74 to 0.92 MBq, iv after 3 hrs; type: ADME, organism-based; settings: in vivo; how it was run: as §2

CCN(CC)CCNC(=O)c1ccc2cncc([125I])c2n1.Cl.Cl
Drug uptake [1]: 13.15 % ID/g | Drug uptake (Kidney [2]): 4.01 % ID/g | Drug uptake [3]: 32.83 % ID/g | Drug uptake (Thyroid gland [4]): 115.66 % ID/g | Drug uptake [5]: 13.06 % ID/g | Drug uptake (Brain [6]): 0.35 % ID/g | Drug uptake (Blood): 1.88 % ID/g | Drug uptake (Muscle tissue [7]): 0.86 % ID/g | Drug uptake (Lung [8]): 2.36 % ID/g | Drug uptake [9]: 20.3 % ID/g | Ratio [10]: 32.18 | Ratio [11]: 7.41 | Drug uptake [12]: 47.65 % ID/g | Ratio [13]: 9.86 | Drug uptake [14]: 17.58 % ID/g | Drug uptake [15]: 9.17 % ID/g | Drug uptake (Muscle tissue [16]): 0.24 % ID/g | Drug uptake [17]: 3.3 % ID/g | logD [18]: 0.51 | Drug uptake [19]: 24.11 % ID/g | Drug uptake (Spleen [20]): 0.93 % ID/g | Drug uptake (Kidney [21]): 1.2 % ID/g | Drug uptake [22]: 8.4 % ID/g | Drug uptake (Spleen [23]): 5.38 % ID/g | Drug uptake (Muscle tissue [24]): 0.43 % ID/g | Drug uptake [25]: 23.2 % ID/g | Drug uptake (Liver): 3.92 % ID/g | Drug uptake (Pancreas): 1.78 % ID/g | Drug uptake (Thyroid gland [26]): 56.95 % ID/g | Drug uptake (Lung [27]): 1.87 % ID/g | Drug uptake (Lung [28]): 1.26 % ID/g | Drug uptake [29]: 0.82 % ID/g | Ratio [30]: 9.03

CCN(CC)CCNC(=O)c1cc2c([125I])cccc2cn1.Cl.Cl
Drug uptake [1]: 18.02 % ID/g | Drug uptake (Kidney [2]): 4.62 % ID/g | Drug uptake [3]: 42.97 % ID/g | Drug uptake (Thyroid gland [4]): 88.65 % ID/g | Drug uptake [5]: 9.73 % ID/g | Drug uptake (Brain [6]): 0.3 % ID/g | Drug uptake (Blood): 2.65 % ID/g | Drug uptake (Muscle tissue [7]): 0.74 % ID/g | Drug uptake (Lung [8]): 3.68 % ID/g | Drug uptake [9]: 13.87 % ID/g | Ratio [10]: 79.11 | Drug uptake (Brain [31]): 0.09 % ID/g | Ratio [11]: 2.58 | Drug uptake [12]: 68.64 % ID/g | Ratio [13]: 1.96 | Drug uptake [14]: 23.01 % ID/g | Drug uptake [15]: 28.44 % ID/g | Drug uptake [17]: 3.1 % ID/g | logD [18]: 1.65 | Drug uptake [19]: 18.08 % ID/g | Drug uptake (Kidney [21]): 2.11 % ID/g | Drug uptake [22]: 7.1 % ID/g | Drug uptake (Spleen [23]): 2.83 % ID/g | Drug uptake (Muscle tissue [24]): 0.43 % ID/g | Drug uptake [25]: 7.3 % ID/g | Drug uptake (Liver): 3.86 % ID/g | Drug uptake (Pancreas): 2.39 % ID/g | Drug uptake (Thyroid gland [26]): 48.93 % ID/g | Drug uptake (Lung [27]): 2.76 % ID/g | Drug uptake (Lung [28]): 2.05 % ID/g | Drug uptake [29]: 1.7 % ID/g | Ratio [30]: 3.86

CCN(CC)CCNC(=O)c1cnc2cc([125I])ccc2n1.Cl.Cl
Drug uptake [1]: 32.3 % ID/g | Drug uptake (Kidney [2]): 16.46 % ID/g | Drug uptake [3]: 15.22 % ID/g | Drug uptake (Thyroid gland [4]): 94.22 % ID/g | Drug uptake [5]: 25.26 % ID/g | Drug uptake (Brain [6]): 2.34 % ID/g | Drug uptake (Blood): 2.91 % ID/g | Drug uptake (Muscle tissue [7]): 2.04 % ID/g | Drug uptake (Lung [8]): 7.83 % ID/g | Drug uptake [9]: 24.79 % ID/g | Ratio [10]: 26.87 | Drug uptake (Brain [31]): 1.03 % ID/g | Ratio [11]: 4.87 | Drug uptake [12]: 17.45 % ID/g | Ratio [13]: 2.17 | Drug uptake [14]: 24.33 % ID/g | Drug uptake [15]: 21.09 % ID/g | Drug uptake (Muscle tissue [16]): 0.87 % ID/g | Drug uptake [17]: 12.5 % ID/g | logD [18]: 1.12 | Drug uptake [19]: 33.82 % ID/g | Drug uptake (Spleen [20]): 4.69 % ID/g | Drug uptake (Kidney [21]): 7.69 % ID/g | Drug uptake [22]: 21.7 % ID/g | Drug uptake (Spleen [23]): 14.21 % ID/g | Drug uptake (Muscle tissue [24]): 0.86 % ID/g | Drug uptake [25]: 17 % ID/g | Drug uptake (Liver): 13.18 % ID/g | Drug uptake (Pancreas): 7.6 % ID/g | Drug uptake (Thyroid gland [26]): 83.77 % ID/g | Drug uptake (Lung [27]): 5.68 % ID/g | Drug uptake (Lung [28]): 4.46 % ID/g | Ratio [30]: 9.13
